Source: paper PMC11185543 (bioRxiv, 2024)
Where a SMILES comes first, the peptide text is derived from it. The star is where a group is joined. Cbz = O=C(OCc1ccccc1)*

Assays:
[1] = system: PD-L1; assay type: cell-based, human; details: 10 μM concurrent with cytokines 18–24 h, GOLM1 siRNA, EndoC-βH1 cells
How it was run: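 EndoC-βH1 cells (low-glucose DMEM, 2% BSA, nicotinamide, β-mercaptoethanol, matrigel-fibronectin coating) had 1 h pretreatment with DMSO or test compound (50 nM). They were then co-treated 18–24 h with 1000 IU/mL IFN-γ + 50 IU/mL IL-1β. For knockdown, Accell GOLM1 siRNA was used and protein was taken 72–96 h later. Proteasome blockade was 10 μM MG132 with cytokines 18–24 h, starting 72 h post-knockdown. Immunoblot; N=3 biological replicates; ANOVA.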

[2] = system: p-GCN2; assay: Immunoblot for p-GCN2 in mouse embryonic fibroblasts; assay type: cell-based; details: 6 h, MEFs
How it was run: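 MEFs grown in DMEM with 10% FBS were exposed to test compound (1 μM or 100 nM) or DMSO for 6 h. Protein lysates were collected and immunoblotted.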

[3] = system: human islets; assay: Polyribosome profiling of human islets treated with proinflammatory cytokines; assay type: cell-based; details: 50 nM with IFN-γ + IL-1β
How it was run: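 Human islets were pretreated 1 h with vehicle or test compound (50 nM), then exposed 18–24 h to 1000 IU/mL IFN-γ + 50 IU/mL IL-1β. Translation was halted with 50 μg/mL cycloheximide for 10 min, and lysates were made in buffer pH 7.5 with 10 mM MgCl2. Lysates were run on a 50–10% sucrose gradient (40,000 rpm, 2 h, 4°C) and fractionated with A254 monitoring. Fraction RNA was quantified by qRT-PCR relative to input.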

[4] = system: NOD mice; assay: Insulitis score in prediabetic NOD mice after two weeks of treatment; assay type: in vivo; details: 0.25 or 2.5 mg/kg intraperitoneal for 2 weeks
How it was run: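 Female NOD mice, 6 weeks old, received vehicle (5% DMSO, 2% Tween 80, 20% PEG400, saline) or test compound by intraperitoneal injection for two weeks. Pancreata were fixed in 4% paraformaldehyde, paraffin-embedded and sectioned. Islet infiltration was scored 1–4: none, <50% circumference, >50% circumference, intra-islet. N=4–5 mice per group; mean ±SEM; ANOVA.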

[5] = system: NOD mice; assay: β cell mass in NOD mice after two weeks of treatment; assay type: in vivo; details: 0.25 or 2.5 mg/kg intraperitoneal for 2 weeks
How it was run: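 Female NOD mice, 6 weeks old, were given test compound or vehicle (5% DMSO, 2% Tween 80, 20% PEG400, saline) intraperitoneally for two weeks. Pancreata were fixed in 4% paraformaldehyde, paraffin-embedded, sectioned and stained for insulin. β cell mass was derived from insulin+ area relative to whole pancreas area. N=4–5 mice per group; mean ±SEM; ANOVA.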

Structure (SMILES): CC(C)C[C@@H](C=O)NC(=O)[C@H](CC(C)C)NC(=O)[C@H](CC(C)C)NC(=O)OCc1ccccc1 [MG132] (Cbz-Leu-Leu-Leu-aldehyde)
- attenuation of PD-L1 levels upon GOLM1 knockdown [1]: partially reversed

Structure (SMILES): O=C(CC1NCCCC1O)Cn1cnc2cc(Br)c(Cl)cc2c1=O (stereo not drawn) [halofuginone]
- effect on p-GCN2 ([2]; 100 nM): robustly induces p-GCN2

Structure (SMILES): C/C=C(/C)C(=O)O[C@H]1C(C)=C2[C@H]([C@@H]1OC(=O)CCCCCCC)[C@@](C)(OC(C)=O)C[C@H](OC(=O)CCC)[C@@]1(O)[C@H]2OC(=O)[C@@]1(C)O [thapsigargin]
- effect on p-GCN2 ([2]; 1 μM): suppresses it

Structure (SMILES): O=C(COc1ccc(Cl)cc1)NC1CCC(NC(=O)COc2ccc(Cl)cc2)CC1 (stereo not drawn) [ISRIB]
- RNA sedimenting with polysomes (translation initiation blockade) [3]: recovery of the RNA sedimenting with polysomes
- insulitis [4]: significant reduction in insulitis
- β cell mass [5]: no effect on β cell mass
